# Columns and labels:
# [1] = target: T1, α-Glucosidase from Saccharomyces cerevisiae (Saccharomyces cerevisiae, UniProt P53341); test: Fluorescence quenching of α-glucosidase; type: binding; conditions: for Kq (quenching rate constant): Kq = KSV/τ0, τ0 = 10^−8 s; for Kd: K a (binding constant); for ΔG°: ΔG = ΔH − TΔS
# In short: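 Intrinsic fluorescence quenching: enzyme at 6.96 × 10−2 μM, titrated with test compound (0–1.10 μM final), 5 min equilibration, at 298, 304 and 310 K. Excitation 280 nm, emission 290–500 nm, slits 2.5 nm. Buffer (pH 6.8) and compound blanks were subtracted, with inner-filter correction from absorbance. KSV from linear F0/F vs [Q]. Ka and n from double-log plot. ΔH/ΔS from van't Hoff; ΔG = ΔH − TΔS.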
# [2] = target: T1, α-Glucosidase from Saccharomyces cerevisiae; test: α-Glucosidase inhibition assay; type: biochemical
# [3] = target: T1, α-Glucosidase from Saccharomyces cerevisiae; test: Inhibitory kinetic analysis; type: biochemical
# In short: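 Enzyme in 100 mM phosphate buffer pH 6.8 at 37 °C with varied pNPG and test compound at 0, 2, 4, 6, 10 μM. Reversibility was tested as rate vs enzyme at 1.35–5.40 × 10−2 μM final. Lineweaver–Burk plots used enzyme at 6.96 × 10−2 μM. Ki came from nonlinear regression to competitive, non-competitive and mixed models. Mean ± SD, n = 3.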
# [4] = van't Hoff plot, 298, 304 and 310 K
# T1 sequence (P53341 whole entry): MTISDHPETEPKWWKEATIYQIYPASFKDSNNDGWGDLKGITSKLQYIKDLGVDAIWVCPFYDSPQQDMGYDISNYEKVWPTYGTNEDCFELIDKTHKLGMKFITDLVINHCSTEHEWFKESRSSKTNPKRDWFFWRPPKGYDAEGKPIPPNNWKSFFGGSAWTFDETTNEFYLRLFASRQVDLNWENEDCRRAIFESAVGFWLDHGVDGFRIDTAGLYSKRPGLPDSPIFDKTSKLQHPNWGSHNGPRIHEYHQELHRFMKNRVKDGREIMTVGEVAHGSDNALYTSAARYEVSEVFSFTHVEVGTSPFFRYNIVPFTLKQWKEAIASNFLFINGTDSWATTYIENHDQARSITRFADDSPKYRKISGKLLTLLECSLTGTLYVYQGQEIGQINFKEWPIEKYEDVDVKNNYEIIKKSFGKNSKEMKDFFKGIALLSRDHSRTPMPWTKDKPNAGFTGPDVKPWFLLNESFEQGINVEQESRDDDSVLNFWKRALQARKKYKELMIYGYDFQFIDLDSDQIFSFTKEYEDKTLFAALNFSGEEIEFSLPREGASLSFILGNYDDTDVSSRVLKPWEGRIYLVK
smiles,measurement,setting,value
"Oc1cc(O)cc(/C=C/c2ccc(O)c(O)c2)c1 [piceatannol, Piceatannol]",Kq (quenching rate constant),[1]; 298 K,5.02e+13 M⁻¹ s⁻¹
same,Kq (quenching rate constant),[1]; 304 K,7.01e+13 M⁻¹ s⁻¹
same,Kq (quenching rate constant),[1]; 310 K,1.604e+14 M⁻¹ s⁻¹
same,Kd,[1]; T 298 K,2.03 µM
same,Kd,[1]; T 304 K,1.38 µM
same,Kd,[1]; T 310 K,0.739 µM
same,K SV (Stern–Volmer quenching constant),[1]; T 298 K,5.02 ± 0.039 ×10^5 L mol^−1
same,n (number of binding sites per α-glucosidase molecule),[1]; T 298 K,1.17 ± 0.057
same,ΔG°,[1]; T 298 K,-7.741 ± 2.3 kcal/mol
same,K SV (Stern–Volmer quenching constant),[1]; T 304 K,7.01 ± 0.032 ×10^5 L mol^−1
same,n (number of binding sites per α-glucosidase molecule),[1]; T 304 K,1.16 ± 0.045
same,ΔG°,[1]; T 304 K,-8.207 ± 2.3 kcal/mol
same,K SV (Stern–Volmer quenching constant),[1]; T 310 K,16.04 ± 0.049 ×10^5 L mol^−1
same,n (number of binding sites per α-glucosidase molecule),[1]; T 310 K,1.32 ± 0.017
same,ΔG°,[1]; T 310 K,-8.676 ± 2.3 kcal/mol
same,ΔH°,[1]; [4],15.43 ± 2.31 kcal/mol
same,ΔS°,[1]; [4],325.31 ± 31.80 J mol^−1 K^−1
same,IC50,[2],4.39 ± 0.74 µM
same,Ki,[3],5.38 ± 0.24 µM
same,type of inhibition (mechanism),"[3]; Lineweaver–Burk plots, piceatannol 0-10 μM",non-competitive
same,reversibility of inhibition,"[3]; plots of υ versus [α-glucosidase], piceatannol 0-10 μM",reversible
